Experiment [1] concerns MRC5. The experiment can be described thus: In vitro inhibitory activity on MRC5 fibroblast tissue cultures inoculated with virulent RH strain of Toxoplasma gondii. The experiment is classed as functional, cell-based. The following applies: Homo sapiens. The method, boiled down:
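Confluent MRC5 fibroblast monolayers inoculated with 2000 fresh RH tachyzoites; compounds added at various concentrations after 4 h, then 72 h further incubation. Eight uninfected and eight drug-free control wells per plate. Cold-methanol-fixed cultures assayed by ELISA with peroxidase-labelled anti-SAG-1 monoclonal antibody, read at 405 nm against uninfected blank. IC50 from linear regression of OD versus log concentration.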

Experiment [2] relates to Plasmodium falciparum. As to the kind of experiment: In vitro inhibitory activity against chloroquine-resistant Plasmodium falciparum NF54-R in blood. In kind it is functional, organism-based.
Experiment [3] has as its system Plasmodium yoelii yoelii. As to the kind of experiment: In vitro inhibitory activity against hepatic stages of Plasmodium yoelii yoelii 265 BY. In kind it is functional, organism-based.

By IC50 is commonly meant the midpoint of a concentration-inhibition curve. A lower IC50 goes with higher potency. Regarding `COc1c(N2CCNC(C)C2)c(F)cc2c(=O)c(C(=O)O)cn(C3CC3)c12` (stereo not drawn) [GATIFLOXACIN], the IC50 was determined as 12.7 µM in experiment [1] and 29 µM in experiment [2].
For `COc1c(N2C[C@@H]3CCCN[C@@H]3C2)c(F)cc2c(=O)c(C(=O)O)cn(C3CC3)c12` [MOXIFLOXACIN], in that order: 10.9 µM and 45 µM.
Molecule `N[C@@H]1[C@H]2CN(c3nc4c(cc3F)c(=O)c(C(=O)O)cn4C3CC3)C[C@@H]12` [TROVAFLOXACIN4] registered an IC50 in experiment [1] of 1.68 µM.
As to `N[C@@H]1[C@H]2CN(c3nc4c(cc3F)c(=O)c(C(=O)O)cn4-c3ccc(F)cc3F)C[C@@H]12` [TROVAFLOXACIN], the half-inhibitory concentration (IC50) in experiment [1] stood at 0.96 µM; in experiment [2], 22 µM; in experiment [3], 74 µM.

Source of the values: ChEMBL document CHEMBL1148256, “Synthesis of new fluoroquinolones and evaluation of their in vitro activity on Toxoplasma gondii and Plasmodium spp” (Bioorg Med Chem Lett, 2004).
